Results of several laboratories.
Each line is one published result; the experiments were not run side by side.
HTR5A: 5-hydroxytryptamine receptor 5A (HTR5A, Homo sapiens, UniProt P47898)
CASP8: Caspase-8 (CASP8, Homo sapiens, UniProt Q14790)
GRK2: Beta-adrenergic receptor kinase 1 (GRK2, Homo sapiens, UniProt P25098)
ABHD6: Monoacylglycerol lipase ABHD6 (ABHD6, Homo sapiens, UniProt Q9BV23)
DRD4: D(4) dopamine receptor (DRD4, Homo sapiens, UniProt P21917)

| SMILES | target | test | setting | inhibition [%] |
| --- | --- | --- | --- | --- |
| CCN(CC)CCCC[C@H](NC(=O)[C@H](CC(C)C)NC(=O)[C@H](C)NC(=O)[C@H](Cc1ccccc1)NC(=O)c1ccc(C(C)(C)C)cc1)C(=O)N[C@@H](CO)C(=O)OC | HTR5A | ligand displacement, radioligand | 10 µM | 7 |
| CN(C)C(=O)COC(=O)Cc1ccc(OC(=O)c2ccc(NC(=N)N)cc2)cc1 | CASP8 | enzyme activity, inhibitor | 10 µM | 0 |
| c1ccc(C(NCCNC(c2ccccc2)c2ccccc2)c2ccccc2)cc1 | D(4) dopamine receptor (DRD4, Homo sapiens, UniProt P21917, del265-296) | cell-free assay | 10 µM | 10 |
| O=C1N=C(N2CCCCN2)S/C1=C\c1ccc(F)cc1O | HTR5A | ligand displacement, radioligand | 10 µM | < 10 |
| Cn1cc(-c2cccc(N3CCc4c(sc5c4CC(C)(C)C5)C3=O)c2CO)cc(Nc2ccncn2)c1=O | GRK2 | enzyme activity, inhibitor | 1 µM | 14 |
| Cc1ccccc1N(C)C(=O)Oc1nsnc1N1CCCCC1 | ABHD6 | enzyme activity, inhibitor, fluorescence | 1 µM, lysate | 17 |
| COc1ccc(S(=O)(=O)N2CCCCC2)cc1C | DRD4 | ligand displacement, radioligand | 10 µM | < 30 |
| CCOC(=O)c1ccc(OC(=O)CCCCCNC(=N)N)cc1 | CASP8 | enzyme activity, inhibitor | 10 µM | 1 |
| Cn1cc(-c2cc(F)cc(N3CCn4c(cc5c4CCCC5)C3=O)c2CO)cc(Nc2ccc(N3CCN(C4COC4)CC3)cn2)c1=O | GRK2 | enzyme activity, inhibitor | 0.1 µM | -1 |
| CN(C)C(=O)Oc1nsnc1N1CCCCC1 | ABHD6 | enzyme activity, inhibitor, fluorescence | 1 µM, lysate | 10 |
| COc1cc2c3c(c1OC)-c1cc4c(cc1CC3N(C)CC2)OCO4 (racemic) | HTR5A | ligand displacement, radioligand | 10 µM | 92.8 |
| CN(CCN1CCC(OC(=O)Nc2ccccc2-c2ccccc2)CC1)C(=O)c1ccc(CN2CCC(C(N)=O)CC2)cc1 | DRD4 | ligand displacement, radioligand | 1 µM | -4 |
| C#Cc1n[nH]c2c(-c3cn([C@@H](C)c4ccccn4)c(=O)[nH]c3=O)cc(F)cc12 | RAC-beta serine/threonine-protein kinase (AKT2, Homo sapiens, UniProt P31751) | enzyme activity, inhibitor | 0.1 µM | 3.8 |
| N=C(N)c1ccc2cc(OC(=O)c3ccc(N=C(N)N)cc3)ccc2c1 | CASP8 | enzyme activity, inhibitor | 10 µM | 0 |
